Measured values reported in ChEMBL document CHEMBL3612005, “Discovery of N-aryl-naphthylamines as in vitro inhibitors of the interaction between HIV integrase and the cofactor LEDGF/p75” (Eur J Med Chem, 2015).
Active and inactive are the calls of the source. No cut-off for these calls is given here.

Experiments:
[1] = target: Human immunodeficiency virus type 1 integrase (Human immunodeficiency virus 1) (UniProt Q7ZJM1); test: Binding affinity to His6-tagged recombinant HIV1 Integrase assessed as inhibition of protein interaction with 3xFLAG-tagged LEDGF/p75 at 100 uM preincubated for 30 mins followed by 3xFLAG-tagged LEDGF/p75 addition measured after 60 mins by AlphaScreen assay relative to control
Procedure, shortened: (§1)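 His6-integrase (300 nM final) preincubated with compound 30 min at 4 °C, then FLAG-LEDGF/p75 (300 nM final) added for 60 min at 4 °C; Ni-chelate donor and anti-FLAG acceptor beads (20 µg/mL each) added, 1 h at 30 °C, light-protected. Buffer: 25 mM Tris-HCl pH 7.4, 150 mM NaCl, 1 mM MgCl2, 0.01% Tween-20, 0.1% BSA. Single-point screen at 100 µM; IC50 determined where inhibition exceeded 50%.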

[2] = target: Human immunodeficiency virus type 1 integrase (Human immunodeficiency virus 1, UniProt Q7ZJM1); test: Binding affinity to His6-tagged recombinant HIV1 Integrase assessed as inhibition of protein interaction with 3xFLAG-tagged LEDGF/p75 preincubated for 30 mins followed by 3xFLAG-tagged LEDGF/p75 addition measured after 60 mins by AlphaScreen assay; procedure, shortened: as §1
[3] = system: Human immunodeficiency virus 1; test: Antiviral activity against HIV1 3B infected in human MT4 cells assessed as protection against virus-induced cytopathic effect by MTT assay; type: functional, organism-based; details: Human immunodeficiency virus 1, 3B
Procedure, shortened: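 MT-4 cells infected with 100–300 CCID50 of HIV-1 IIIB (virus titred in MT-4 cells) with five-fold serial dilutions of compound; protection from viral cytopathic effect read by MTT reduction to formazan, measured spectrophotometrically; EC50 = concentration giving 50% protection.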

[4] = Cytotoxicity against human MT4 cells assessed as reduction in cell viability by MTT assay; type: cell-based
Procedure, shortened: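 Uninfected MT-4 cells exposed to five-fold serial dilutions of compound; viability measured by MTT reduction to formazan, read spectrophotometrically; CC50 = concentration killing 50% of cells.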

Homo sapiens = species on record: Homo sapiens; test: Inhibition of FLAG-tagged GST (unknown origin) at 100 uM by emission quenching AlphaScreen assay relative to control
Procedure, shortened: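 Emission-quench counter-screen: FLAG-tagged GST (500 nM final) replaces integrase and LEDGF/p75, otherwise run as the AlphaScreen interaction assay (Ni-chelate donor and anti-FLAG acceptor beads, 20 µg/mL each, 1 h at 30 °C; Tris-HCl pH 7.4 buffer). Compound tested at 100 µM; percent inhibition of signal.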

Sequence of Human immunodeficiency virus type 1 integrase (Q7ZJM1 whole entry): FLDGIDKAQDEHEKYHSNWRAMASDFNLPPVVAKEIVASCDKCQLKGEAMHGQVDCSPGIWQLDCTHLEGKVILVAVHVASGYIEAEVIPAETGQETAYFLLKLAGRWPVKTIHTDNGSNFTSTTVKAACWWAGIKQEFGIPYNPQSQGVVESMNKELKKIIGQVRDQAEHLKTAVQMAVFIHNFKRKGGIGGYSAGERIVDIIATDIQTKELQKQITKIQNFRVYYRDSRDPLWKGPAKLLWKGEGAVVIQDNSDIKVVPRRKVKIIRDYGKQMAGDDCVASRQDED
Sequence of Human immunodeficiency virus type 1 integrase (Human immunodeficiency virus 1) (Q7ZJM1 as listed by the source): as the sequence (Q7ZJM1 whole entry) above

| SMILES | inhibition [1] | IC50 [2] | EC50 [3] | CC50 [4] | inhibition (Homo sapiens) |
| --- | --- | --- | --- | --- | --- |
| COC(=O)c1ccc(Nc2ccc(O)c3ccccc23)cc1 | 49% |  |  |  |  |
| Oc1ccc(Sc2ccc(O)c3ccccc23)cc1 | 38% |  |  |  |  |
| CCOC(=O)c1cn(Cc2ccc(C(=O)OC)cc2)c2ccccc2c1=O | 60% | > 100 µM | > 5.63 µM | 5.63 µM |  |
| O=C(O)c1ccc(Cn2cc(C(=O)O)c(=O)c3ccccc32)cc1 | 16% |  |  |  |  |
| O=C(O)c1ccc(Nc2ccc3ccccc3c2O)cc1 | 66% | 70.1 µM | > 23.7 µM | 23.7 µM |  |
| COc1ccc(S(=O)(=O)c2ccc(OC)c3ccccc23)cc1 | inactive |  |  |  |  |
| COC(=O)c1ccc(Cn2cc(C(C)=O)c(=O)c3ccccc32)cc1 | 46% |  |  |  |  |
| O=C(O)c1cc(Nc2ccc(O)c3ccccc23)ccc1O | 88% | 19.1 µM | > 126 µM | 126 µM | 52% |
| COc1ccc(Sc2ccc(OC)c3ccccc23)cc1 | inactive |  |  |  |  |
| COC(=O)c1ccc(Cn2ccc(=O)c3ccccc32)cc1 | 25% |  |  |  |  |
| COc1c(Nc2ccc(C(=O)O)cc2)ccc2ccccc12 | inactive |  |  |  |  |
| COc1ccc(Nc2ccc(OC)c3ccccc23)cc1C(=O)O | 41% |  |  |  |  |
| O=C(O)c1ccc(Nc2cccc3ccccc23)cc1 | 39% |  |  |  |  |
| COc1ccc(Nc2ccc(OC)c3ccccc23)cc1 | 57% |  |  |  |  |
| O=C(O)c1ccccc1Nc1c(O)ccc2ccccc12 | 56% |  |  |  |  |
| COC(=O)c1ccccc1Nc1c(O)ccc2ccccc12 | 28% |  |  |  |  |
| COC(=O)c1ccc(Nc2ccc3ccccc3c2OC)cc1 | inactive |  |  |  |  |
| COC(=O)c1cc(Nc2ccc(OC)c3ccccc23)ccc1OC | inactive |  |  |  | 92% |
| Oc1ccc(Nc2ccc(O)c3ccccc23)cc1 | 95% |  |  |  | 84% |

| SMILES | inhibition [1] | IC50 [2] | EC50 [3] | CC50 [4] | inhibition (Homo sapiens) |
| --- | --- | --- | --- | --- | --- |
| COC(=O)c1ccc(Nc2cccc3ccccc23)cc1 | 62% |  | > 27.5 µM | 27.5 µM |  |
| CC(=O)c1cn(Cc2ccc(C(=O)O)cc2)c2ccccc2c1=O | inactive |  |  |  |  |
| COC(=O)c1ccc(Nc2ccc(OC)c3ccccc23)cc1 | 59% | 34.8 µM |  |  | inactive |
| COc1ccc(I)cc1Nc1ccc(OC)c2ccccc12 | 61% | 28.9 µM | > 12.5 µM | 12.5 µM |  |
| COc1ccc(Nc2ccc(C(=O)O)cc2)c2ccccc12 | 33% |  |  |  |  |
| COC(=O)c1ccc(Nc2ccc3ccccc3c2O)cc1 | 58% |  |  |  |  |
| O=C(O)c1ccc(Cn2ccc(=O)c3ccccc32)cc1 | inactive |  |  |  |  |
| COc1c(Nc2ccc(I)cc2)ccc2ccccc12 | inactive |  |  |  |  |
| COc1ccc2ccccc2c1Nc1c(OC)ccc2ccccc12 | 100% | 13.8 µM | > 3.41 µM | 3.41 µM | 74% |
| CSc1ccc(Nc2ccc(F)c3ccccc23)cc1 | inactive |  |  |  |  |
| COC(=O)c1ccccc1Nc1c(OC)ccc2ccccc12 | inactive |  |  |  |  |
| Cc1ccc(-c2c(C(OC(C)(C)C)C(=O)O)ccc3sc(C)cc23)cc1 (stereo not given) |  | 0.046 µM | 0.069 µM | 96 µM |  |
| COc1ccc(Nc2ccccc2)c2ccccc12 | inactive |  |  |  |  |
| COc1c(Nc2ccccc2)ccc2ccccc12 | inactive |  |  |  |  |
| Oc1c(Nc2ccccc2)ccc2ccccc12 | 61% |  |  |  |  |
| O=C(O)c1ccc(Nc2ccc(O)c3ccccc23)cc1 | 95% | 2.5 µM | > 1.07 µM | 1.07 µM | 16% |
| Fc1ccc(Nc2ccc(F)c3ccccc23)cc1 | 63% | > 100 µM | > 38.4 µM | 38.4 µM |  |
| COc1ccccc1Nc1ccc(OC)c2ccccc12 | inactive |  |  |  |  |
| O=S(=O)(c1ccc(O)cc1)c1ccc(O)c2ccccc12 | 30% |  |  |  |  |
